Compound activity as filed in PubChem BioAssay.
bovine MsrA act: bovine MsrA enzyme activators, primary screen, biochemical, absorbance, HTS; activation, % at 10.6 µM; purified bovine MsrA, absorbance read-out; 0.3% of 360,000 active; Methionine sulfoxide reductase A (Bos taurus); AID 602163, 2012; in the data active = activation above about 7.5%;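 also: 0% = vehicle and 100% = reference activator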
HTR2A ag: mouse Htr2a agonists via beta-arrestin recruitment, primary screen, cell-based, luminescence; CHO-K1 mHTR2A beta-arrestin complementation; percent of 30 µM serotonin response; activation, % at 7.6 µM; 0.66% of 360,000 active;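 active = activation above a run cutoff, the mean activation of all tested compounds plus 3 SD, cut at about 14% in these data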;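 also: 0% = plate median of compound wells and 100% = 30 µM serotonin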
Target sequence (P35363 whole entry, looked up): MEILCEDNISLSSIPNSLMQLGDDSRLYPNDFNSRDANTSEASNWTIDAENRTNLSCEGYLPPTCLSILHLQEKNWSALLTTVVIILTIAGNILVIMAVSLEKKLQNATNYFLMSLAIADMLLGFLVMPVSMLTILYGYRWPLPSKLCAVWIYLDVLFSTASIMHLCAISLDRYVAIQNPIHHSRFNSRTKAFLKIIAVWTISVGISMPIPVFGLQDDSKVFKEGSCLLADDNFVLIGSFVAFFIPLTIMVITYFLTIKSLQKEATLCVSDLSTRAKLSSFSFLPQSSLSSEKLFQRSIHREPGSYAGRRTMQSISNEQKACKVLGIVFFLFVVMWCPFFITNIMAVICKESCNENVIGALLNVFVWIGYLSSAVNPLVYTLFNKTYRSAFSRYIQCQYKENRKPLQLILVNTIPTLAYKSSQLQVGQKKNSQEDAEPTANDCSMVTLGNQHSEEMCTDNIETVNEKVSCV
AHR act: AHR activators, primary screen, cell-based, luminescence, luciferase reporter, human; AHR-responsive luciferase reporter cells; 2.5% of 320,000 active; activation, % at 5 µM; in the data active = activation above about 47%;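 also: 0% = vehicle wells and 100% = reference agonist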
TbMetRS inhib: T. brucei MetRS inhibitors, primary screen, biochemical, luminescence. purified T. brucei MetRS, ATP depletion, Kinase-Glo luminescence. inhibition, % at 11.9 µM. 0.4% of 360,000 active. AID 624268, 2012;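 active = inhibition above a per-plate cutoff of the control wells' mean inhibition plus 3 SD, cut at about 5.5% in these data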;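 also: 0% = DMSO wells median and 100% = median of wells with control inhibitor compound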
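Measured by: Kinase-Glo luciferase luminescence reporting remaining unconsumed ATP. Material: purified T. brucei MetRS enzyme. Doses: 11.9 µM compound single dose, 0.9% DMSO. Medium: HEPES buffer containing pyrophosphatase, BSA, spermine, DTT. Times: 15 min preincubation, 2 h reaction, all 25 °C. Reagent: methionine, ATP and bulk E. coli tRNA.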
AI-2 QS modul: Vibrio harveyi AI-2 quorum sensing modulators, primary screen, JMH597 strain, luminescence/OD600 ratio; Vibrio harveyi JMH597 AI-2 luminescence/OD600 ratio, 9 h; hits give low values; strain lacks LuxN and CqsS sensors; 0 = neutral-control median; activity change, % at 7.5 µM; 0.4% of 300,000 active; AID 2094, 2009; in the data active = activity change below about -75%, passing the limit was not always enough;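 also: luminescence divided by OD600 gain over 9 h not by final OD600 alone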
MsrA inh: bovine MsrA enzyme inhibitors, primary screen, biochemical, absorbance, HTS; 0.75% of 360,000 active; Methionine sulfoxide reductase A (Bos taurus); inhibition, % at 15.5 µM; purified bovine MsrA, absorbance read-out;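 also: 0% = vehicle wells with enzyme and 100% = reference inhibitor wells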
MsrA inh confirm: bovine MsrA inhibitors, retest, confirmation, biochemical, absorbance, HTS; shares compounds with MsrA inh; purified bovine MsrA, absorbance read-out; inhibition, % at 15.5 µM; 41% of 2,300 active; AID 651822, 2012;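 also: coupled to thioredoxin reductase with NADPH and selenocystamine and DMSO as substrate; 0% = vehicle only and 100% = full effect of reference inhibitor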
* = called active by the depositor; / = no result given. An excerpt weighted towards active compounds, which were near 4.4% of everything screened. Rule as the data show it, unless noted: active = inhibition above about 4.5%; inactive = the rest.

SMILES | bovine MsrA act | HTR2A ag | AHR act | TbMetRS inhib | AI-2 QS modul | MsrA inh | MsrA inh confirm
C(=N\n1cnnc1)/c1cn(-c2cccs2)nc1-c1ccccc1 | -3 | -2 | 17 | 0 | 3 | 4.8* | 3
O=C(/C=C/c1ccccc1)NNC1=NS(=O)(=O)c2ccccc21 | -5 | -3 | 1 | 0 | 15 | 4.8* | 5.5*
COc1ccc(/C=C(\C#N)c2n[nH]c(Cn3cncn3)n2)cc1 | -6 | -2 | 46 | 0 | 26 | 5.7* | 5.2*
CNC(=O)C1CC(=O)N(c2ccc(OCC(=O)NCc3ccccc3)cc2)C1 (centres undefined) | -2 | 2 | 4 | 0 | 26 | 0 | /
COC(=O)C1=C(C)N(C)C(=NCc2cccc(C(F)(F)F)c2)NC1c1cccc(F)c1 (centres undefined) | / | / | / | / | / | -1 | /
COc1cc(NC(=O)C2(C)CCN2C(=O)C(C)C)cc(OC)c1OC (centres undefined) | -2 | -1 | / | 0 | / | -1 | /
CCOC(=O)/C(C#N)=C/Nc1cc(F)ccc1C | -6 | 1 | -3 | 0 | 4 | 5.8* | 1
COC(=O)c1c(NC(=O)COC(=O)CC(NC(C)=O)c2ccccc2)sc(C)c1C (centres undefined) | -4 | -1 | 1 | 0 | 15 | 0 | /
CCCc1cc(=O)[nH]c(N/N=C/C=C\c2ccccc2)n1 | -5 | -5 | 31 | 0 | 16 | 6.7* | 5.5*
COc1cc(/C=C/C(=O)OCC(=O)N2CC(C)OC(C)C2)ccc1OCC#N (centres undefined) | -2 | 5 | / | 0 | / | 2 | /
COC(=O)Nc1ccc2c(c1)Nc1ccccc1CC2 | -3 | -7 | 3 | 0 | -71 | 0 | /
Cc1ccc(S(=O)(=O)NCCC(=O)N2CCC(C)CC2)cc1 | -3 | 3 | 1 | 0 | / | 2 | /
Cc1nc2c(o1)C(=O)c1ccccc1C2=Nc1ccccc1 | -2 | 3 | / | 0 | / | 8.9* | 15*
O=C(O)c1ccc(/C=C2\SC(=S)N(NC(=O)c3ccccc3[N+](=O)[O-])C2=O)cc1 | -8 | -6 | / | -1 | 12 | 4.8* | 4
COc1ccc(/C=N/NC(=S)Nc2c(C)n(C)n(-c3ccccc3)c2=O)cc1OC | 1 | -6 | 0 | 1 | 22 | 5.2* | 4
COc1ccc(Nc2cc3n(c(=O)n2)CCc2cc(OC)c(OC)cc2-3)c(C)c1 | -5 | 0 | 8 | -1 | 39 | 4.9* | 3
N#CC(/C(=N/S(=O)(=O)c1cccs1)c1ccccc1)c1nc2ccccc2[nH]1 (centres undefined) | -3 | -2 | 2 | 0 | 14 | 5.0* | 5.8*
COc1ccccc1CN(C)C(=O)CSCC(=O)Nc1ccccc1F | -3 | 4 | 3 | 0 | / | 0 | /
Cc1[nH]n(-c2ccccc2)c(=O)c1/C=C1\C=NN=C1c1ccccc1 | 1 | 4 | 5 | 0 | 22 | -1 | /
O=C1CCC/C1=C/Nc1ccc(Cl)cc1 | -3 | 0 | 31 | 0 | -3 | 6.0* | 5
C=CCn1c(SCC(=O)NC2CCCCC2)nc2ccccc2c1=O | -5 | 1 | 0 | -1 | 34 | 1 | /
CCC(C)c1ccccc1NC(=O)COC(=O)C1=NN(c2ccccc2)C(=O)CC1 (centres undefined) | -4 | -1 | 2 | 0 | / | 39* | 30*
O=C(c1ccc(S(=O)(=O)N2CCCCCC2)cc1)N1CCN(c2ccccc2F)CC1 | -3 | -4 | 2 | 0 | 33 | 1 | /
O=C(N/N=C/c1ccco1)c1ccc(Br)o1 | -4 | -1 | 3 | 0 | 16 | 3 | /
O=C(COc1ccc2oc(-c3ccco3)cc(=O)c2c1)N1CCCCC1 | -6 | 3 | 1 | 0 | 40 | 4.7* | 3
SMILES | bovine MsrA act | HTR2A ag | AHR act | TbMetRS inhib | AI-2 QS modul | MsrA inh | MsrA inh confirm
O=C(c1ccc2c(=O)n(Cc3ccccc3)c(=S)[nH]c2c1)N1CCOCC1 | -3 | 0 | 2 | 0 | / | 1 | /
O=[N+]([O-])c1ccc(Oc2cccc3cccnc23)c([N+](=O)[O-])c1 | -11 | 7 | 53* | -1 | 16 | 7.3* | 4
Cn1cnc([N+](=O)[O-])c1S(=O)(=O)Oc1cccc2ccccc12 | -10 | -2 | / | 0 | / | 14* | 7.1*
O=C(c1ccco1)N1CCN(C(=O)c2cccn3c(=O)c4c5c(sc4nc23)CCCC5)CC1 | -3 | 0 | / | 0 | / | 0 | /
Cc1ccc2nc(C)c(C(=O)N/N=C/c3ccc(N4CCOCC4)cc3)cc2c1 | -5 | 6 | 10 | 0 | 35 | 2 | /
CCOC(=O)C1CCN(C(=O)c2cc3cc(F)ccc3[nH]2)CC1 | -1 | 1 | / | -1 | 4 | -1 | /
Cc1cc(C)c2nc(C(F)(F)F)nc(N3CC(C)OC(C)C3)c2c1 (centres undefined) | -2 | 5 | -1 | 0 | 14 | 14* | 21*
Cc1c(C(=O)NC(c2ccccn2)C(F)(F)F)oc2c(F)cccc12 (centres undefined) | -2 | 1 | 12 | 0 | 20 | 1 | /
CC(CN1CCCCCC1)C(=O)NN (centres undefined) | -6 | -5 | 0 | -1 | 3 | -1 | /
CN1CCCCC(NC(=O)C2CCCCC2)C1=O (centres undefined) | / | / | / | / | / | 0 | /
Cc1ccc(NC(=O)CN2C(=O)N/C(=C/c3ccccc3OCc3cccc(C(=O)O)c3)C2=O)cc1 | -4 | 0 | 5 | 1 | 26 | 4.7* | 3
COCCn1c(=NC(=O)c2ccc3c(c2)OCCO3)sc2cc(S(N)(=O)=O)ccc21 | -15 | 8 | 5 | -1 | 52 | 6.2* | 3
CC1(c2ccc(Cl)cc2)NC(=O)N(CC(=O)NCc2ccc(F)cc2)C1=O (centres undefined) | -5 | 3 | 4 | 0 | 28 | 1 | /
CCN(CC)S(=O)(=O)c1ccc(N/N=C/c2ccccc2OCC(=O)O)c([N+](=O)[O-])c1 | -10 | 12 | -1 | -1 | -2 | 5.6* | 2
Cc1ccc(NC(=O)CN2C(=O)NC(C)(C3CC3)C2=O)c([N+](=O)[O-])c1 (centres undefined) | -4 | 7 | 8 | 0 | / | 9.4* | 6.0*
O=C(O)c1cc(-c2ccc(/C=N/N3C(=O)C4C5C=CC(CC5)C4C3=O)o2)ccc1Cl (centres undefined) | -4 | 7 | 0 | -1 | 24 | 7.4* | 5.8*
COC(=O)c1ccccc1Oc1cc(C(F)(F)F)nc(-c2ccccn2)n1 | -3 | -2 | 0 | 0 | -2 | -1 | /
COc1ccc(/C=N/NC(=S)Nc2cccc(C(=O)O)c2)cc1OC | -3 | -2 | 10 | 0 | 37 | 7.6* | 5.6*
